Results reported in ChEMBL document CHEMBL1123437, “Isozyme-specific enzyme inhibitors. 12. C- and N-methylmethionines as substrates and inhibitors of methionine adenosyltransferases of normal and hepatoma rat tissues” (J Med Chem, 1986).

Experiments:
[1] = target: S-adenosylmethionine synthetase (MAT 1 and MAT 2) (Rattus norvegicus, UniProt P13444+P18298); experiment: Competitive inhibitory activity against methionine adenosyltransferase; assay type: protein assay
In short: (§1)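 Rat kidney M-2 or Novikoff hepatoma M-T MAT, partially purified. Run at 37 °C, pH 8.2 (Tris, KCl, MgCl2, DTT) with 2 mM MgATP. [14C]Met at five or six levels spanning (0.5–4)×KM, with two inhibitor levels (1–3 mM) and no-inhibitor controls. 10 min, HClO4 stop, phosphocellulose disc counting. Ki from replots of double-reciprocal slopes vs inhibitor concentration.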

[2] = target: S-adenosylmethionine synthase isoform type-2 (Rattus norvegicus, UniProt P18298); experiment: Competitive inhibitory activity against Methionine adenosyltransferase II; in short: as §1
S-adenosylmethionine synthase isoform type-2, sequence (P18298 whole entry, canonical isoform): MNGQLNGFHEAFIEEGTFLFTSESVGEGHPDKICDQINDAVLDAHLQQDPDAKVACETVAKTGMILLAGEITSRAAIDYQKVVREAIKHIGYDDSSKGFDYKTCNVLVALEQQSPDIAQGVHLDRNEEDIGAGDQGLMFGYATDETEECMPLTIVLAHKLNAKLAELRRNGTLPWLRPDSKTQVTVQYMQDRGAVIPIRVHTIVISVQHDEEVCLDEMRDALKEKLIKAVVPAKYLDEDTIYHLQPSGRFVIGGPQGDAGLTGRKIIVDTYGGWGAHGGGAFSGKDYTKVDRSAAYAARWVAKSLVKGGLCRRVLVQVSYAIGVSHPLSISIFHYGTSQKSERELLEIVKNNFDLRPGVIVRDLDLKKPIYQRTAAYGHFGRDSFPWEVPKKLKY

Ki [1] [mM]	Ki [2] [mM]	SMILES
0.5	0.5	CSCC(C)C(N)C(=O)O (centres undefined)
3.2	2.4	CSC(C)C[C@@H](N)C(=O)O (some centres undefined)
